According to ChEMBL document CHEMBL1649475, “In vivo pharmacodynamic profile of tigecycline against phenotypically diverse Escherichia coli and Klebsiella pneumoniae isolates” (Antimicrob Agents Chemother, 2009):

Tests used:
[1] = Ratio of fAUC to MIC in Klebsiella pneumoniae isolate 135-infected ICR mouse at 50% maximal effective concentration; format: functional
In short: (§1)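 EI50, EI80 and the static exposure were read from fitted curves. Free AUC came from earlier mouse PK using concentration-dependent protein binding set at Cmax. MICs were run in triplicate by CLSI broth microdilution in Mueller-Hinton broth prepared <12 h before testing, or by Etest.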

[2] = Ratio of fAUC to MIC in extended-spectrum beta-lactamase producing Klebsiella pneumoniae isolate 255-infected ICR mouse at 50% maximal effective concentration; format: functional
In short: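 Female CD-1/ICR mice (~25 g) were made neutropenic with cyclophosphamide IP (150 mg/kg day −4, 100 mg/kg day −1). Each thigh received 0.1 ml IM of 10^7 CFU/ml inoculum. Tigecycline in saline was given SC 2 h later, single or multiple doses, 6.25–300 mg/kg/day. Three mice per group.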

[3] = Ratio of fAUC to MIC in extended-spectrum beta-lactamase producing Klebsiella pneumoniae isolate 266-infected ICR mouse at 50% maximal effective concentration; format: functional; in short: as §1
[4] = Ratio of fAUC to MIC in extended-spectrum beta-lactamase producing Klebsiella pneumoniae isolate 320-infected ICR mouse at 50% maximal effective concentration; format: functional; in short: as §1
[5] = Ratio of fAUC to MIC in carbapenemase producing Klebsiella pneumoniae isolate 321-infected ICR mouse at 50% maximal effective concentration; format: functional; in short: as §1
[6] = Ratio of fAUC to MIC in Escherichia coli isolate 54-infected ICR mouse at bacteriostatic concentration; format: functional; in short: as §1
[7] = Ratio of fAUC to MIC in Escherichia coli isolate 120-infected ICR mouse at bacteriostatic concentration; format: functional; in short: as §1
[8] = Ratio of fAUC to MIC in extended-spectrum beta-lactamase producing Escherichia coli isolate 315-infected ICR mouse at bacteriostatic concentration; format: functional; in short: as §1
[9] = Ratio of fAUC to MIC in extended-spectrum beta-lactamase producing Escherichia coli isolate 321-infected ICR mouse at bacteriostatic concentration; format: functional; in short: as §1
[10] = Ratio of fAUC to MIC in extended-spectrum beta-lactamase producing Escherichia coli isolate 322-infected ICR mouse at bacteriostatic concentration; format: functional; in short: as §1
[11] = Ratio of fAUC to MIC in Klebsiella pneumoniae isolate 134-infected ICR mouse at bacteriostatic concentration; format: functional; in short: as §1
[12] = Ratio of fAUC to MIC in Klebsiella pneumoniae isolate 135 at bacteriostatic concentration; format: functional; in short: as §1
[13] = Ratio of fAUC to MIC in extended-spectrum beta-lactamase producing Klebsiella pneumoniae isolate 255-infected ICR mouse at bacteriostatic concentration; format: functional; in short: as §1
[14] = Ratio of fAUC to MIC in extended-spectrum beta-lactamase producing Klebsiella pneumoniae isolate 266 at bacteriostatic concentration; format: functional; in short: as §1
[15] = Ratio of fAUC to MIC in extended-spectrum beta-lactamase producing Klebsiella pneumoniae isolate 320-infected ICR mouse at bacteriostatic concentration; format: functional; in short: as §1
[16] = Ratio of fAUC to MIC in carbapenemase producing Klebsiella pneumoniae isolate 321-infected ICR mouse at bacteriostatic concentration; format: functional; in short: as §1
[17] = tested on: Escherichia coli; assay: Antibacterial activity against Escherichia coli isolate 54 infected in ICR mouse assessed as change in bacterial load at 6.25 to 50 mg/kg, sc; format: functional; conditions: dose mg/kg 6.25-50; route subcutaneous
In short: (§2)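 Female CD-1/ICR mice (~25 g) were made neutropenic with intraperitoneal cyclophosphamide, 150 mg/kg 4 days and 100 mg/kg 1 day before inoculation. Isolates were grown on blood agar at 35°C for 18–24 h, and 0.1 ml of 10^7 CFU/ml was injected intramuscularly per thigh. At 2 h, tigecycline in saline was given sc as single or multiple doses of 3.125–50 mg/kg. Thighs were homogenized at 24 h and plated. Read-out was mean change in log10 CFU/ml versus 0-h controls, three mice per group.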

[18] = tested on: Escherichia coli; assay: Antibacterial activity against Escherichia coli isolate 120 infected in ICR mouse assessed as change in bacterial load at 6.25 to 50 mg/kg, sc; format: functional; conditions: dose mg/kg 6.25-50; route subcutaneous; in short: as §2
[19] = tested on: Escherichia coli; assay: Antibacterial activity against extended-spectrum beta-lactamase producing Escherichia coli isolate 315 infected in ICR mouse assessed as change in bacterial load at 6.25 to 50 mg/kg, sc; format: functional; conditions: dose mg/kg 6.25-50; route subcutaneous; in short: as §2
[20] = tested on: Escherichia coli; assay: Antibacterial activity against extended-spectrum beta-lactamase producing Escherichia coli isolate 321 infected in ICR mouse assessed as change in bacterial load at 6.25 to 50 mg/kg, sc; format: functional; conditions: dose mg/kg 6.25-50; route subcutaneous; in short: as §2
[21] = tested on: Escherichia coli; assay: Antibacterial activity against extended-spectrum beta-lactamase producing Escherichia coli isolate 322 infected in ICR mouse assessed as change in bacterial load at 6.25 to 50 mg/kg, sc; format: functional; conditions: dose mg/kg 6.25-50; route subcutaneous; in short: as §2
[22] = tested on: Klebsiella pneumoniae; assay: Antibacterial activity against Klebsiella pneumoniae isolate 134 infected in ICR mouse assessed as change in bacterial load at 6.25 to 50 mg/kg, sc; format: functional; conditions: dose mg/kg 6.25-50; route subcutaneous; in short: as §2
[23] = tested on: Klebsiella pneumoniae; assay: Antibacterial activity against Klebsiella pneumoniae isolate 135 infected in ICR mouse assessed as change in bacterial load at 6.25 to 50 mg/kg, sc; format: functional; conditions: dose mg/kg 6.25-50; route subcutaneous; in short: as §2
[24] = tested on: Klebsiella pneumoniae; assay: Antibacterial activity against extended-spectrum beta-lactamase producing Klebsiella pneumoniae isolate 255 infected in ICR mouse assessed as change in bacterial load at 6.25 to 50 mg/kg, sc; format: functional; conditions: dose mg/kg 6.25-50; route subcutaneous; in short: as §2
[25] = tested on: Klebsiella pneumoniae; assay: Antibacterial activity against extended-spectrum beta-lactamase producing Klebsiella pneumoniae isolate 266 infected in ICR mouse assessed as change in bacterial load at 6.25 to 50 mg/kg, sc; format: functional; conditions: dose mg/kg 6.25-50; route subcutaneous; in short: as §2
[26] = tested on: Klebsiella pneumoniae; assay: Antibacterial activity against extended-spectrum beta-lactamase producing Klebsiella pneumoniae isolate 320 infected in ICR mouse assessed as change in bacterial load at 6.25 to 50 mg/kg, sc; format: functional; conditions: dose mg/kg 6.25-50; route subcutaneous; in short: as §2
[27] = tested on: Klebsiella pneumoniae; assay: Antibacterial activity against carbapenemase producing Klebsiella pneumoniae isolate 321 infected in ICR mouse assessed as change in bacterial load at 6.25 to 50 mg/kg, sc; format: functional; conditions: dose mg/kg 6.25-50; route subcutaneous; in short: as §2
[28] = tested on: Mus musculus; assay: AUC in ICR mouse at 6.25 mg/kg, sc; conditions: in vivo
[29] = Cmax in ICR mouse at 6.25 mg/kg, sc; conditions: in vivo

Work on CN(C)c1cc(NC(=O)CNC(C)(C)C)c(O)c2c1C[C@H]1C[C@H]3[C@H](N(C)C)C(O)=C(C(N)=O)C(=O)[C@@]3(O)C(O)=C1C2=O [TIGECYCLINE] yielded a fAUC/MIC [1] of 3.62, a fAUC/MIC [2] of 2.64 and a fAUC/MIC [3] of 5.37. The fAUC/MIC [4] was 2.01, the fAUC/MIC [5] was 4.53 and the fAUC/MIC [6] was 5.96. The fAUC/MIC [7] was 4.76, the fAUC/MIC [8] was 3.88 and the fAUC/MIC [9] was 6.83. It also gave a fAUC/MIC [10] of 7.5, a fAUC/MIC [11] of 6.53 and a fAUC/MIC [12] of 5.4. For the same molecule, the fAUC/MIC [13] was 2.02, the fAUC/MIC [14] was 5.13 and the fAUC/MIC [15] was 3.09. It also gave a fAUC/MIC [16] of 5.47, a log10CFU/ml [17] of -2.05 and a log10CFU/ml [18] of -2.3. The log10CFU/ml [19] was -2, the log10CFU/ml [20] was -2.54 and the log10CFU/ml [21] was -2.4. For the same molecule, the log10CFU/ml [22] was -1.42, the log10CFU/ml [23] was -1.51 and the log10CFU/ml [24] was -3.15. For the same molecule, the log10CFU/ml [25] was -1.34, the log10CFU/ml [26] was -1.12 and the log10CFU/ml [27] was -1.46. For the same molecule, the AUC [28] was 4800 ng·h/mL and the Cmax [29] was 1700 ng/mL.
